The list is not random: actives were taken first. Their share in the collection is about 2.3%.
MT1-MMP txn act: MT1-MMP promoter transcription activation; activation factor at 10 µM; 86,000 compounds, 0.16% hits; HT1080 MT1-MMP promoter luciferase reporter, luminescence, overnight; stronger effect = higher value;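 active means activation factor of at least 2 for MT1-MMP transcription at 10 µM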
JNK3 blocker: blocks human JNK3 kinase activity | P53779 | purified JNK3 kinase activity, HTS | inhibition, % at 8 µM | 60,000 compounds, 0.61% hits | AID 746; in the data active means inhibition above about 17%;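 further: 0% = DMSO and 100% = reference inhibitor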
SF-1 act: activates the human nuclear receptor SF-1; 65,000 compounds, 1.9% hits; CHO-K1 Gal4-SF-1 LBD luciferase reporter; % increase over DMSO SF-1-specific signal; activation, % at 10 µM; AID 522;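 active means activation above the mean activation of all tested compounds plus 3 SD, cut at about 50% in these data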
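Assay system: CHO-K1 cells co-transfected with Gal4 DBD–human SF-1 LBD, 5xGal4 luciferase reporter / Input: 4,000 cells per well / Incubation: 20 h compound exposure at 37 °C after 1 h cell settling / Detection: SteadyLite luciferase luminescence / Control set: DMSO negative control and −SF1 background wells / Replication: one test per compound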
RORa activator: activators of human nuclear receptor RORA; CHO-K1 Gal4-RORA LBD luciferase reporter, luminescence; percent increase over mock-subtracted basal signal; P35398; 65,000 compounds, 1.5% hits; AID 560; activation, % at 10 µM;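 active means activation above the mean of all tested compounds plus 3 SD, cut at about 49% in these data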;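 further: 0% = DMSO-treated RORA cells and 100% = added signal equal to DMSO minus mock-transfected cells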
Target sequence (P35398 whole entry, looked up, the tested form may be a part): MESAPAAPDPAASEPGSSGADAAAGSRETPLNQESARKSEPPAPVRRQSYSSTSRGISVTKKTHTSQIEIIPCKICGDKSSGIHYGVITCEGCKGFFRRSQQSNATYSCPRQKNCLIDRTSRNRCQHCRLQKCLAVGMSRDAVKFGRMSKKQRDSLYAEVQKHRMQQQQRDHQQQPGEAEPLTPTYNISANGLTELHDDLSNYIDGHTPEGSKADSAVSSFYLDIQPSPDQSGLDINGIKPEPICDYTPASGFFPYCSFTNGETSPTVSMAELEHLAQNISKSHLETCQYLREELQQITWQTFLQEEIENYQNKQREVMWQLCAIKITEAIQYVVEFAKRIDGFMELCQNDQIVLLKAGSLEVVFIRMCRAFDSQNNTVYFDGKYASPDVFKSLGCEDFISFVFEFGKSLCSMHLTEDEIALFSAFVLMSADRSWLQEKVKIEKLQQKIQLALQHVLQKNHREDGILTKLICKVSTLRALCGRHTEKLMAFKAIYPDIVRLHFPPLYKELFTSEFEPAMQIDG
* marks the source's active call; other numbers are inactive results; x = not tested or not shown.

SMILES	MT1-MMP txn act	JNK3 blocker	SF-1 act	RORa activator
CC(=O)c1c(C)[nH]c(C(=O)NCCc2cccc(C)c2)c1C	1.4	-2.0	71.0*	17.1
O=Cc1cn(-c2ccccc2)nc1-c1cc2ccccc2oc1=O	1.2	x	x	x
CC(C)OC(=O)c1cccc(NC(=O)c2ccccc2)c1	2.1*	x	x	x
COc1ccc(-c2nc3n(n2)C(c2ccccc2Cl)C(C(N)=O)=C(C)N3)cc1 (stereo not drawn)	x	-0.2	15.1	-6.2
Cc1ccc2nc(NC3=NCN(Cc4ccccc4)CN3)nc(C)c2c1	0.9	3.0	-5.9	-13.7
CCCCCOc1ccc(NS(C)(=O)=O)cc1	1.2	4.0	31.9	63.7*
COC(=O)C1(Cc2ccccc2)C=C2C(=C(c3ccccc3)C(=O)C2C)CN1 (stereo not drawn)	1	x	x	x
O=C(CCCn1c(=S)[nH]c2cc3c(cc2c1=O)OCO3)N1CCc2ccccc2C1	1.2	x	10.3	2.7
Brc1ccc(-c2nc3ccccc3s2)s1	1.5	5.2	54.3*	48.4
O=C(Nc1nnc(C2CCCCC2)s1)c1cccs1	1.2	0.3	53.7*	41.1
CCC(=O)N/C(N)=N/c1nc(C)c2cc(OC)ccc2n1	1.3	-1.1	43.8	68.6*
S=C1NCCc2ccc(Cl)cc2C1c1ccccc1 (stereo not drawn)	1.1	x	x	x
CCN(CC)C(=O)CSc1ncnc2sc(-c3ccccc3)cc12	1.7	x	x	x
Cc1nc(CC(=O)N2CCN(c3cccc(C)c3C)CC2)cs1	1.2	4.3	-12.9	-13.6
Cn1nc(-c2ccc(Cl)cc2)c2cc(C(=O)NCCCN3CCCC3)sc21	1.4	-2.6	56.0*	10.6
O=C1c2ccccc2NC(c2ccccn2)N1c1ccc(Cl)cc1 (stereo not drawn)	1.5	2.7	64.0*	51.3*
CCOC(=O)c1c(C)[nH]sc1=S	1	19.4*	-5.2	-7.5
CCCCCCc1ccc(-c2ncc(N)cn2)cc1	0	-0.8	58.6*	50.2*
O=CNC1CCCc2c1[nH]c1ccc(Cl)cc21 (stereo not drawn)	1.4	-1.4	0.6	4.0
COCCCN(C(C)=O)c1nc(-c2ccc(OC)cc2)cs1	1.5	7.3	98.1*	84.5*
CCOc1ccc2nc(N3CCC(C(=O)N4CCN(C(=O)c5ccco5)CC4)CC3)sc2c1	1.2	-5.3	17.9	16.2
O=C1c2ccccc2S(=O)(=O)N1CCOc1ccc(F)cc1	1.1	3.6	21.3	24.6
Cc1cc(=O)oc(C)c1C(=O)OCC(=O)c1ccc(Cl)cc1	1.3	x	x	x
Cc1cnnn1-c1ccc(C(=O)CCl)cc1	1	x	x	x
COc1ccc(CCNC(=O)CN2C(=O)c3ccccc3S2(=O)=O)cc1	1.2	-6.0	3.6	-8.8
SMILES	MT1-MMP txn act	JNK3 blocker	SF-1 act	RORa activator
CC(C)CCN1C(=O)c2ccc(C(=O)NCC3CCCO3)cc2C1=O (stereo not drawn)	1.1	-6.5	6.9	-4.4
CCC(CCC(=O)Nc1ccc(S(N)(=O)=O)cc1)C(=O)O (stereo not drawn)	1.2	x	x	x
Cc1cccc(-n2ncc3c(N4CCC(C)CC4)ncnc32)c1	x	7.1	70.1*	35.7
CCN(CC)CCOC(=O)c1ccc(N=CC2=C(O)CC(C)(C)CC2=O)cc1	1.2	10.1	-5.0	-16.7
Cc1nnc(SCc2nc3ccccc3s2)n1-c1ccccc1	1.5	-12.9	26.1	75.5*
Cc1c(C(=O)Nc2cnccn2)oc2ccccc12	1.2	-7.7	56.0*	44.7
O=C(NCCc1ccccc1)c1cnn2c(C(F)F)cc(C3CC3)nc12	1.1	1.1	11.7	-2.1
COc1cccc(NC(=O)Cn2cnc3sc(C)c(S(=O)(=O)N4CCCCC4)c3c2=O)c1	1.1	x	x	x
COC(=O)[C@@H]1C[C@H]1[C@@H](NS(=O)(=O)c1ccc2ccccc2c1)c1ccccc1	1.3	x	x	x
CSc1ccc(-c2nnn(Cc3ccc(Br)cc3)n2)cc1	1.3	x	x	x
CCOC(=O)c1n[nH]c2ccccc12	1.1	37.8*	14.2	-1.2
CCSc1nnc(NC(=O)c2cc(C)oc2C)s1	1.4	0.8	75.7*	59.6*
CC(=O)Oc1ccc(-c2nc(-c3cccnc3)no2)cc1	0.5	5.2	28.0	53.1*
CCOC(=O)N1CCC(N2Cc3cccc(C(=O)Nc4ccc(OC)c(OC)c4)c3C2=O)CC1	1.1	1.6	54.1*	19.0
Clc1cccc2sc(N3CCCCC3)nc12	1	6.7	47.5	12.7
O=C1Nc2ccccc2CCC1Sc1nnc(-c2ccc(Cl)cc2)s1 (stereo not drawn)	2.1*	x	x	x
O=C1OC(N2CCN(Cc3ccccc3)CC2)c2ccccc21 (stereo not drawn)	1.2	-3.1	-16.3	69.1*
COc1ccc(C(=O)NCC2OCCc3ccccc32)c(O)c1 (stereo not drawn)	1.4	7.6	4.4	-10.5
CC(=O)N1CCN2C(=O)C1CCCC(=O)c1cc(C)ccc12 (stereo not drawn)	1.1	x	x	x
C=CCN1C(=O)C2(/C(=C(\O)c3ccc4c(c3)OCCO4)C(=O)C(=O)N2CCCOC)c2ccccc21 (stereo not drawn)	1	9.3	-12.3	3.2
CCOC(=O)N1CCC(Nc2nc3ccccc3nc2NS(=O)(=O)c2ccc(Cl)cc2)CC1	1.7	-3.5	53.5*	21.4
COc1ccc(OC)c(/C(O)=C/C(=O)C(=O)Nc2ccccc2OC)c1	1.1	x	x	x
CCOc1ccc(-c2nnn(CC(=O)NCc3ccco3)n2)cc1OCC	1	x	x	x
c1ccn2c(SCc3cn4ccsc4n3)nnc2c1	1.6	5.9	70.7*	60.6*
O=C(COc1ccccc1)n1nc(-c2ccc(Cl)cc2)nc1NCc1ccco1	1.2	8.0	31.4	59.7*
SMILES	MT1-MMP txn act	JNK3 blocker	SF-1 act	RORa activator
CCc1ccccc1NC(=O)CSc1nc2n[nH]c(C)c2c(=N)n1-c1cccc(OC)c1	1.2	x	x	x
COC(=O)C1(Cc2ccccc2)C=C2C(=C(C(C)C)C(=O)C2C)CN1 (stereo not drawn)	2.1*	x	x	x
CC1CCc2c(sc(NC(=O)CSc3ncnc4c3cnn4-c3ccccc3Cl)c2C#N)C1 (stereo not drawn)	1	x	x	x
CCN(CC)S(=O)(=O)c1cccc(C(=O)NC(C(=O)Nc2nnc(C)s2)C(C)C)c1 (stereo not drawn)	1.1	x	x	x
N/C(=N\OC(=O)c1ccco1)c1ccccc1	2*	x	x	x
CCn1c(C(C)NC(C)=O)nc2ccccc21 (stereo not drawn)	x	31.0*	11.2	-15.8
COc1ccc2nc3sc(C(=O)NCc4cccs4)c(N)c3cc2c1	1.1	4.1	74.4*	-18.4
COc1cc(CC(=O)Nc2ncc(C)s2)cc(OC)c1OC	1.2	41.8*	-10.9	7.4
COCCNc1oc(-c2ccc(C)cc2)nc1C#N	1.6	-10.0	60.6*	48.4
COc1cccc2cc(NC(=O)C3CCCCC3)c(=O)oc12	x	3.7	65.9*	56.1*
O=C(CSc1nnc(-c2cccnc2)o1)Nc1ccccn1	1.2	-9.1	75.7*	32.6
O=C(O)CCC(=O)N1CCc2cc(S(=O)(=O)N(CCc3ccccc3)Cc3ccccc3)ccc21	1.2	x	x	x
COC(=O)c1c(NC(C)=O)sc2c1CCCC2	1.1	5.4	5.2	-9.3
CC(=O)Nc1cccc(-c2nc3ccccc3c(=O)o2)c1	1	18.4*	8.2	7.2
O=C(CSc1cn(Cc2ccccc2)c2ccccc12)Nc1nccs1	x	4.6	84.5*	75.7*
Cc1cccc(C2Nc3ccccc3C(=O)N2c2ccccc2)n1 (stereo not drawn)	1.1	-4.0	-11.7	0.0
Cc1cccc(Nc2nnc(-c3ccc(C(=O)N4C[C@H]5C[C@H](C4)c4cccc(=O)n4C5)cc3)c3ccccc23)c1	1	x	x	x
CC(C)C(=O)Nc1ccc(NC(=O)c2ccccc2Cl)nc1	1.6	11.0	37.6	61.6*
CCOC(=O)Nc1ccc2c(C)cc(=O)oc2c1	1.5	-5.5	55.6*	53.1*
COc1ccc(-c2csc(N3CCOCC3)n2)cc1OC	1.6	-4.7	10.4	60.9*
O=C(Nc1ccc(N2CCOCC2)c(Cl)c1)c1ccco1	1.1	-4.5	46.5	23.7

Screening data deposited in PubChem BioAssay by several laboratories.
